{
  "source": "ChEMBL document CHEMBL1129289",
  "about": "“Dibenzoxepinone hydroxylamines and hydroxamic acids: dual inhibitors of cyclooxygenase and 5-lipoxygenase with potent topical antiinflammatory activity” (J Med Chem, 1996)",
  "assay_type_in_all_cases": "functional",
  "key": {"Mus musculus [1]": {"system": "Mus musculus", "assay": "Change in arachidonic acid induced oedema in mouse ear.", "outline": "(§1)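 Male CFW Swiss Webster mice, n=6. Compound or vehicle (3:7 propylene glycol:ethanol) applied topically to the right ear, 10 µL each to outer and inner surface. After 30 min, arachidonic acid 4 mg/20 µL on the right ear and vehicle on the left.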"}, "[2]": {"molecular_target": "T1, Polyunsaturated fatty acid 5-lipoxygenase (Rattus norvegicus, UniProt P12527)", "T1 sequence (P12527 whole entry)": "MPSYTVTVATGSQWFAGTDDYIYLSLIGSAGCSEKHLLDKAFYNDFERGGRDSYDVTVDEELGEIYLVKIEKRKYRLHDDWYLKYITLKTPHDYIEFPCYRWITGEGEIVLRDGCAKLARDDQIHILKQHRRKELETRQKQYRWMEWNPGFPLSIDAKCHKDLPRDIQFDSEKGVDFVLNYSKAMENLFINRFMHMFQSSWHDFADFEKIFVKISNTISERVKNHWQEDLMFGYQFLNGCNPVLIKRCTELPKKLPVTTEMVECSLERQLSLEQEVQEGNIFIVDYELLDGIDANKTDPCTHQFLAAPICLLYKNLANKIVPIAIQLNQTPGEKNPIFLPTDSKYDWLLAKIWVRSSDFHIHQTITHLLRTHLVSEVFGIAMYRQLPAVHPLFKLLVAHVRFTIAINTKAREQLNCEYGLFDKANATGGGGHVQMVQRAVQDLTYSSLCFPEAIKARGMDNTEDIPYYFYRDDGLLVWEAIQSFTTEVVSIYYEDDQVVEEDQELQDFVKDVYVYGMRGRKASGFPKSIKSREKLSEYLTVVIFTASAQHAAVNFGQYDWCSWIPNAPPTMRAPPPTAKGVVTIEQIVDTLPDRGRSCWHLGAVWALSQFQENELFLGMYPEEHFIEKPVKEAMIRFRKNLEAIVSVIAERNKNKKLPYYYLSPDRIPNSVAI", "assay": "(§2) Inhibition of 5-lipoxygenase by measuring 5-HETE levels in RBL-1 cell-free supernatant", "outline": "(§3)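 Cell-free rat basophilic leukemia (RBL-1) supernatant, 150 µg protein per tube, in duplicate. Buffer: 35 mM NaH₂PO₄ pH 7.0, 5 µM ATP, 50 µM CaCl₂, 10 µM arachidonic acid. Compounds from DMSO stocks. Run at 37 °C for 10 min and stopped with citric acid. 5-HETE measured by radioimmunoassay against a standard curve. Percent change from control; some values given at 50 µM.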"}, "Mus musculus [3]": {"system": "Mus musculus", "assay": "Inhibition of arachidonic acid oedema in mouse ear.", "outline": "as §1"}, "[4]": {"molecular_target": "T2, Polyunsaturated fatty acid 5-lipoxygenase (Rattus norvegicus) (UniProt P12527)", "T2 sequence (whole entry)": "T1 sequence (P12527 whole entry)", "assay": "as §2", "settings": "concentration not given here", "outline": "as §3"}},
  "note": "pIC50: −log10 of the molar value.",
  "data": [
    {"molecule": "CCN(O)C(=O)Cc1ccc2c(c1)C(=O)c1ccccc1CO2", "values": [
      {"measurement": "Change", "setting": "Mus musculus [1]", "result": -52, "unit": "%"},
      {"measurement": "pIC50", "setting": "[2]", "result": 6.24}
    ]},
    {"molecule": "CC(C)N(O)C(=O)CCc1ccc2c(c1)C(=O)c1ccccc1CO2", "values": [
      {"measurement": "Change", "setting": "Mus musculus [1]", "result": -63, "unit": "%"},
      {"measurement": "pIC50", "setting": "[2]", "result": 6.24}
    ]},
    {"molecule": "CN(O)C(=O)CCc1ccc2c(c1)Cc1ccccc1CO2", "values": [
      {"measurement": "Change", "setting": "Mus musculus [1]", "result": -67, "unit": "%"},
      {"measurement": "pIC50", "setting": "[2]", "result": 7.70},
      {"measurement": "ED50", "setting": "Mus musculus [3]", "result": 0.7, "unit": "mg ear-1"}
    ]},
    {"molecule": "O=C1c2ccccc2COc2ccc(CC(=O)N(O)C3CCCCC3)cc21", "values": [
      {"measurement": "Change", "setting": "Mus musculus [1]", "result": -29, "unit": "%"},
      {"measurement": "pIC50", "setting": "[2]", "result": 6.17}
    ]},
    {"molecule": "COc1ccc2c(c1)c(CC(=O)O)c(C)n2C(=O)c1ccc(Cl)cc1", "note": "[INDOMETHACIN]", "values": [
      {"measurement": "ED50", "setting": "Mus musculus [3]", "result": 1.63, "unit": "mg ear-1"}
    ]},
    {"molecule": "O=C(O)Cc1ccc2c(c1)C(=O)c1ccccc1CO2", "note": "[ISOXEPAC]", "values": [
      {"measurement": "inhibition", "setting": "[4]", "result": 1.5, "unit": "%"},
      {"measurement": "ED50", "setting": "Mus musculus [3]", "result": 55, "unit": "mg ear-1"}
    ]},
    {"molecule": "CC(C)Cc1ccc(C(C)C(=O)O)cc1", "note": "(configuration not stated) [IBUPROFEN]", "values": [
      {"measurement": "Change", "setting": "Mus musculus [3]", "result": -11, "unit": "%"}
    ]},
    {"molecule": "CC(Cc1ccc(O)c(O)c1)C(C)Cc1ccc(O)c(O)c1", "note": "(configuration not stated) [NORDIHYDROGUAIARETIC ACID]", "values": [
      {"measurement": "ED50", "setting": "Mus musculus [3]", "result": 3.1, "unit": "mg ear-1"}
    ]},
    {"molecule": "CN(O)CCc1ccc2c(c1)C(=O)c1ccccc1CO2", "values": [
      {"measurement": "Change", "setting": "Mus musculus [1]", "result": -46, "unit": "%"}
    ]},
    {"molecule": "CCN(O)C(=O)CCc1ccc2c(c1)C(=O)c1ccccc1CO2", "values": [
      {"measurement": "Change", "setting": "Mus musculus [1]", "result": -55, "unit": "%"},
      {"measurement": "pIC50", "setting": "[2]", "result": 6.82}
    ]},
    {"molecule": "CC(C)N(O)CCc1ccc2c(c1)C(=O)c1ccccc1CO2", "values": [
      {"measurement": "Change", "setting": "Mus musculus [1]", "result": -47, "unit": "%"},
      {"measurement": "pIC50", "setting": "[2]", "result": 6.89}
    ]},
    {"molecule": "CC(=O)N(O)CCc1ccc2c(c1)C(=O)c1ccccc1CO2", "values": [
      {"measurement": "Change", "setting": "Mus musculus [1]", "result": -61, "unit": "%"},
      {"measurement": "pIC50", "setting": "[2]", "result": 6.72}
    ]},
    {"molecule": "O=C(CCCCCCCCc1ccccc1)NO", "values": [
      {"measurement": "pIC50", "setting": "[2]", "result": 6.32},
      {"measurement": "ED50", "setting": "Mus musculus [3]", "result": 2.56, "unit": "mg ear-1"}
    ]},
    {"molecule": "CN(O)C(=O)Cc1ccc2c(c1)C(=O)c1ccccc1CO2", "values": [
      {"measurement": "Change", "setting": "Mus musculus [1]", "result": -63, "unit": "%"},
      {"measurement": "pIC50", "setting": "[2]", "result": 5.92}
    ]},
    {"molecule": "CCN(O)CCc1ccc2c(c1)Cc1ccccc1CO2", "values": [
      {"measurement": "Change", "setting": "Mus musculus [1]", "result": -50, "unit": "%"},
      {"measurement": "pIC50", "setting": "[2]", "result": 6.49}
    ]},
    {"molecule": "O=C1c2ccccc2COc2ccc(CCC(=O)N(O)C3CCCCC3)cc21", "values": [
      {"measurement": "Change", "setting": "Mus musculus [1]", "result": -14, "unit": "%"},
      {"measurement": "pIC50", "setting": "[2]", "result": 5.70}
    ]},
    {"molecule": "CN(O)C(=O)C(C)(C)Cc1ccc2c(c1)C(=O)c1ccccc1CO2", "values": [
      {"measurement": "Change", "setting": "Mus musculus [1]", "result": 29, "unit": "%"},
      {"measurement": "pIC50", "setting": "[2]", "result": 6.18}
    ]},
    {"molecule": "CC(=O)N(O)Cc1ccc2c(c1)C(=O)c1ccccc1CO2", "values": [
      {"measurement": "Change", "setting": "Mus musculus [1]", "result": -47, "unit": "%"},
      {"measurement": "pIC50", "setting": "[2]", "result": 6.68}
    ]},
    {"molecule": "CCN(O)CCc1ccc2c(c1)C(=O)c1ccccc1CO2", "values": [
      {"measurement": "Change", "setting": "Mus musculus [1]", "result": -50, "unit": "%"},
      {"measurement": "pIC50", "setting": "[2]", "result": 6.32}
    ]},
    {"molecule": "CN(O)C(=O)CCc1ccc2c(c1)C(=O)c1ccccc1CO2", "values": [
      {"measurement": "Change", "setting": "Mus musculus [1]", "result": -66, "unit": "%"},
      {"measurement": "pIC50", "setting": "[2]", "result": 8.00},
      {"measurement": "ED50", "setting": "Mus musculus [3]", "result": 0.69, "unit": "mg ear-1"}
    ]},
    {"molecule": "CCN(O)CCc1ccc2c(c1)C(O)c1ccccc1CO2", "note": "(configuration not stated)", "values": [
      {"measurement": "Change", "setting": "Mus musculus [1]", "result": -47, "unit": "%"},
      {"measurement": "pIC50", "setting": "[2]", "result": 6.35}
    ]},
    {"molecule": "O=C(Cc1ccc2c(c1)C(=O)c1ccccc1CO2)NO", "values": [
      {"measurement": "Change", "setting": "Mus musculus [1]", "result": -19, "unit": "%"},
      {"measurement": "pIC50", "setting": "[2]", "result": 5.05}
    ]},
    {"molecule": "CCN(O)C(=O)C(C)c1ccc2c(c1)C(=O)c1ccccc1CO2", "note": "(configuration not stated)", "values": [
      {"measurement": "Change", "setting": "Mus musculus [1]", "result": -38, "unit": "%"},
      {"measurement": "inhibition", "setting": "[4]", "result": 94, "unit": "%"}
    ]},
    {"molecule": "CC(C(=O)N(C)O)c1ccc2c(c1)C(=O)c1ccccc1CO2", "note": "(configuration not stated)", "values": [
      {"measurement": "Change", "setting": "Mus musculus [1]", "result": -44, "unit": "%"},
      {"measurement": "pIC50", "setting": "[2]", "result": 5.89}
    ]},
    {"molecule": "CON(C)C(=O)CCc1ccc2c(c1)C(=O)c1ccccc1CO2", "values": [
      {"measurement": "Change", "setting": "Mus musculus [1]", "result": -41, "unit": "%"},
      {"measurement": "pIC50", "setting": "[2]", "result": "< 4.30"}
    ]},
    {"molecule": "CC(C)N(O)C(=O)Cc1ccc2c(c1)C(=O)c1ccccc1CO2", "values": [
      {"measurement": "Change", "setting": "Mus musculus [1]", "result": -52, "unit": "%"},
      {"measurement": "pIC50", "setting": "[2]", "result": 5.91}
    ]},
    {"molecule": "CN(O)CCCc1ccc2c(c1)C(=O)c1ccccc1CO2", "values": [
      {"measurement": "Change", "setting": "Mus musculus [1]", "result": -53, "unit": "%"},
      {"measurement": "pIC50", "setting": "[2]", "result": 6.21}
    ]}
  ]
}
